# The sample as a whole holds a higher share of hits than the screen did.
# INS-1E rescue: preserves ATP levels in cytokine-treated INS-1E cells. INS-1E cytokine-induced death, ATP luminescence, 48 h; normalised: neutral wells 0, positive control 100. protection from cytokine-induced ATP loss, % at 10 µM. actives 0.1% (n = 20,000);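 active = mean replicate protection from cytokine-induced ATP loss at least 50% and at least 75% of replicates each reaching 50%; inconclusive = meets only one of the two criteria, mean or replicate share; inactive = fails both the mean and replicate share criteria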
#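 Assay system – rat INS-1E insulinoma cell line · Quantity – 8000 cells per well · Buffer or medium – RPMI without phenol red, 5% FBS · Schedule – 48 h co-treatment, 10 min post-lysis read · Technique – luminescent ATP assay (CellTiter-Glo)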
# T cruzi HTS: inhibitors of intracellular Trypanosoma cruzi. activity score (inhibition), % at 5.01 µM. intracellular Trypanosoma cruzi in host cells, plate reader. actives 4.9% (n = 22,000). AID 651903; in the data active = activity score above about 55%; inconclusive = no clear call, values can overlap the other calls;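 note: parasites and compound incubated about four days before reading; 0% = median of neutral control wells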
# YB-1 expr inh: YB-1 expression inhibition; delta delta Cp (YB-1 minus CDIP) (test concentration not listed); actives 0.37% (n = 30,000); U2OS, qRT-PCR YB-1 vs CDIP delta delta Cp, 16 h; active compounds read high; zero = DMSO, each unit about twofold;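 active = delta delta Cp rounded down to an integer at or above 3, about 3 SD of DMSO wells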;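 note: higher means less YB-1 transcript or more CDIP transcript relative to DMSO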
# An asterisk follows results filed as active; ? = inconclusive; / = no result shown.
SMILES,INS-1E rescue,T cruzi HTS,YB-1 expr inh
C[C@H](CO)N1C[C@H](C)[C@@H](CN(C)Cc2ccc(C(F)(F)F)cc2)Oc2ccc(NS(=O)(=O)c3cccs3)cc2C1=O,-12,60*,0.49
Cc1ccc(NC(=O)N(C2=NCC(C)(C)S2)c2ccc(F)c(Cl)c2)cc1,/,/,-0.013
C[C@@H]1CN([C@H](C)CO)C(=O)c2cccc(NS(=O)(=O)c3cccs3)c2O[C@@H]1CN(C)Cc1ccc(C(=O)O)cc1,14,68*,0.19
O=C(CCCCCCC(=O)Nc1ccccc1O)N/N=C/c1ccccc1C(=O)O,-3,-13,0.031
C[C@H]1CN([C@@H](C)CO)C(=O)Cc2cc(NC(=O)Nc3ccccc3)ccc2O[C@H]1CN(C)Cc1ccc(C(=O)Nc2ccccc2N)cc1,12,69*,-0.42
CO[C@H]1CC(O[C@@H]2/C(C)=C/C[C@@H]3C[C@@H](C[C@]4(CC[C@H](C)[C@@H](C5CCCCC5)O4)O3)OC(=O)[C@@H]3C=C(C)/C(=N/O)[C@H]4OC/C(=C\C=C\[C@@H]2C)[C@]43O)O[C@@H](C)C1O (stereo partly drawn),/,/,0.12
CCN(CC)C(=S)CSc1nc(-c2ccccc2)cc(-c2ccco2)c1C#N,/,/,-0.97
C[C@H]1CN([C@@H](C)CO)C(=O)Cc2cc(NS(=O)(=O)c3ccc(F)cc3)ccc2O[C@H]1CN(C)Cc1ccc(C(=O)Nc2ccccc2N)cc1,33,71*,-0.27
O=c1c2ccccc2c(C=Nc2cccc(C(F)(F)F)c2)c(O)n1-c1ccccc1,/,/,-0.12
C[C@@H]1CN([C@@H](C)CO)C(=O)c2cccc(NC(=O)NC3CCCCC3)c2O[C@H]1CN(C)Cc1ccc(C(F)(F)F)cc1,-6,85*,0.041
Cc1noc(C)c1S(=O)(=O)Nc1ccc2c(c1)C(=O)N([C@H](C)CO)C[C@H](C)[C@H](CN(C)Cc1ccc(C(F)(F)F)cc1)O2,-12,63*,-0.59
COc1c2occc2c(OC)c2c(=O)cc(CO[C@@H]3O[C@H](CO)[C@@H](O)[C@H](O)[C@H]3O)oc12,/,/,0.54
CC1Oc2ccccc2OC1(O)c1ccc(Br)cc1 (stereo not drawn),/,/,-0.39
C[C@@H]1CN([C@@H](C)CO)C(=O)Cc2cc(NC(=O)Nc3ccccc3)ccc2O[C@@H]1CN(C)CC1CCCCC1,-18,9,0.39
N#Cc1ccc(N2CCCN(C(=S)NC3CCCC3)CC2)nc1,/,/,-0.18
C[C@@H]1CCCCO[C@@H](CN(C)CC2CC2)[C@@H](C)CN([C@H](C)CO)C(=O)c2cc(NC(=O)Nc3ccc4c(c3)OCO4)ccc2O1,-4,9,-0.0067
C[C@H](CO)N1C[C@H](C)[C@@H](CN(C)CC2CCCCC2)Oc2c(NC(=O)c3ccncc3)cccc2C1=O,-6,57*,1.3
O=C(CCCCCC(=O)Nc1ccccc1O)N/N=C\c1cc(O)ccc1O,45,38,-0.84
Cc1ccc(C(=O)Nc2ccccc2)c(C)n1,/,/,0.051
COC(=O)CCCCCCC(=O)N=NC=C1C=CN(O)C=C1,11,-11,-0.28
CC(=O)NCCOc1c(C)cccc1C,/,/,-0.28
C[C@@H]1CN([C@H](C)CO)C(=O)c2cc(NC(=O)Nc3ccc4c(c3)OCO4)ccc2O[C@H]1CN(C)Cc1ccc(Oc2ccccc2)cc1,/,-6,-0.092
COc1cccc(OC)c1/C=N/NC(=O)CCCCCCC(=O)Nc1ccccc1O,2,9,-0.22
C[C@H](CO)N1C[C@H](C)[C@H](CN(C)Cc2ccc(Oc3ccccc3)cc2)Oc2ccc(NC(=O)Nc3cccc4ccccc34)cc2CC1=O,-26,17,-0.29
C[C@@H]1CCCCO[C@@H](CN(C)CC2CCCCC2)[C@@H](C)CN([C@H](C)CO)C(=O)c2cc(NC(=O)Nc3ccccc3)ccc2O1,-15,52,-0.037
SMILES,INS-1E rescue,T cruzi HTS,YB-1 expr inh
CC(C)N1C/C(=C/c2ccccc2)C(=O)/C(=C/c2ccccc2)C1,/,/,0.35
COc1cccc(S(=O)(=O)N(C)C[C@@H]2Oc3ncc(C#Cc4ccc(F)cc4)cc3C(=O)N([C@H](C)CO)C[C@@H]2C)c1,/,73*,-0.0022
O=C(NO)c1ccc(C(=O)N/N=C/c2ccc(CO)o2)cc1,9,-12,-0.16
Cn1c2c(c(=O)n(C)c1=O)CN(C1CCCC1)CN2,/,/,4*
C[C@H](CO)N1C[C@H](C)[C@@H](CN(C)C(=O)Nc2ccccc2)Oc2c(NC(=O)Nc3cccc4ccccc34)cccc2C1=O,4,68*,-0.54
C[C@@H]1CN([C@H](C)CO)C(=O)c2cc(NC(=O)Nc3ccc(C(F)(F)F)cc3)ccc2O[C@H]1CN(C)S(=O)(=O)c1ccc(F)cc1,-30,65*,0.3
Cc1ccc(S(=O)(=O)N(C)C[C@H]2Oc3ccc(NS(=O)(=O)c4ccc(Cl)cc4)cc3C(=O)N([C@@H](C)CO)C[C@@H]2C)cc1,4,8,-0.23
COc1cccc(N2C(=O)CC(SCC(=O)Nc3ccc4ccccc4c3)C2=O)c1 (stereo not drawn),/,/,-1.2
CC(C)NC(=O)N(C)C[C@@H]1Oc2ccc(NS(=O)(=O)c3cccs3)cc2C(=O)N([C@@H](C)CO)C[C@H]1C,/,-9,0.038
C[C@@H]1CN([C@H](C)CO)C(=O)Cc2cc(NC(=O)CCCCCC(=O)Nc3ccccc3N)ccc2O[C@@H]1CN(C)Cc1ccc(-c2ccccc2)cc1,5,-28,-0.78
C[C@@H]1CCCCO[C@@H](CN(C)C(=O)CCCN(C)C)[C@@H](C)CN([C@H](C)CO)C(=O)c2cc(NC(=O)c3ccccc3)ccc2O1,-2,-9,9.6*
C[C@H]1CN([C@@H](C)CO)C(=O)Cc2cc(NS(=O)(=O)c3ccccc3)ccc2O[C@@H]1CN(C)Cc1ccc(Cl)c(Cl)c1,-9,65*,0.042
COc1ccc(/C=N/NC(=O)CCCCCCC(=O)Nc2ccccc2O)c(OC)c1,-2,-8,-0.55
COc1ccc(CN(C)C[C@@H]2Oc3ccc(NC(=O)Nc4ccccc4)cc3CC(=O)N([C@@H](C)CO)C[C@@H]2C)cc1,-2,11,-0.3
C[C@H]1CN([C@@H](C)CO)C(=O)Cc2cc(N(C)C)ccc2O[C@@H]1CN(C)Cc1ccc(Oc2ccccc2)cc1,-1,67*,-0.47

# High-throughput results deposited in PubChem by Broad Institute.
